Measured values reported in ChEMBL document CHEMBL3045650, “Design, synthesis, and 3D-QSAR analysis of novel 1,3,4-oxadiazol-2(3H)-ones as protoporphyrinogen oxidase inhibitors” (J Agric Food Chem, 2010).
pKi: −log10 of the molar value.

Tests used:
[1] = test system: Cyperus iria; test: Post-emergence herbicidal activity against Cyperus iria assessed as growth inhibition at emulsified concentrate of 75 g/ai ha after 15 days by greenhouse test; format: functional
[2] = test system: Brassica juncea; test: Post-emergence herbicidal activity against Brassica juncea assessed as growth inhibition at emulsified concentrate of 75 g/ai ha after 15 days by greenhouse test; format: functional
Summary of the method: (§1)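 Compounds were made up as 100 g/L emulsifiable concentrates in DMF with Tween-80, then diluted in water. About 20 seeds were sown 1-3 cm deep in pots and grown in a greenhouse at 15-30 °C and 50% relative humidity. Sprays were applied postemergence at the two-leaf stage. Untreated and DMF + Tween-80 solvent controls were included. Injury was scored visually 15 days after treatment, with three replicates per treatment.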

[3] = test system: Eclipta prostrata; test: Post-emergence herbicidal activity against Eclipta prostrata assessed as growth inhibition at emulsified concentrate of 150 g/ai ha after 15 days by greenhouse test; format: functional
Summary of the method: (§2)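 About 20 seeds sown 1–3 cm deep, grown at 15–30 °C and 50% RH. Dicot seedlings sprayed postemergence at the two-leaf stage with a 100 g/L emulsifiable concentrate (DMF/Tween-80) diluted in water, 150 g ai/ha. Untreated and solvent controls included. Visual rating at 15 days, three replicates.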

[4] = test system: Rumex acetosa; test: Post-emergence herbicidal activity against Rumex acetosa assessed as growth inhibition at emulsified concentrate of 37.5 g/ai ha after 15 days by greenhouse test; format: functional
[5] = test system: Polygonum humifusum; test: Post-emergence herbicidal activity against Polygonum humifusum assessed as growth inhibition at emulsified concentrate of 150 g/ai ha after 15 days by greenhouse test; format: functional
[6] = target: T1, Protoporphyrinogen oxidase (Homo sapiens, UniProt P50336); test: Inhibition of Homo sapiens (human) recombinant protoporphyrinogen oxidase expressed in Escherichia coli JM109 assessed as oxidation of protoporphyrinogen IX substrate by fluorescence assay
T1 sequence (P50336 whole entry): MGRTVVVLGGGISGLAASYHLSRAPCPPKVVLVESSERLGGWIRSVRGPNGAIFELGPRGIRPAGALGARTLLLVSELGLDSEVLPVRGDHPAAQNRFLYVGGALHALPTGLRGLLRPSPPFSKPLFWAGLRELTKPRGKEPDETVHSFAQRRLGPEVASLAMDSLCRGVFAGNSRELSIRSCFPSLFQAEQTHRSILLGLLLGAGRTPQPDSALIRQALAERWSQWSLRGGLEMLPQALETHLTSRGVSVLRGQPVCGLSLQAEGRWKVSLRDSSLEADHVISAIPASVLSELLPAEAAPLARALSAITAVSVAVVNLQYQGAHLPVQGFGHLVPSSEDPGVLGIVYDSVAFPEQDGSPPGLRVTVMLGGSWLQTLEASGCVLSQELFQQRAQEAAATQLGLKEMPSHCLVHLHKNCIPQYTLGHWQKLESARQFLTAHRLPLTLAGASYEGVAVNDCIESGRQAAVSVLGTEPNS

[7] = test system: Amaranthus retroflexus; test: Post-emergence herbicidal activity against Amaranthus retroflexus assessed as growth inhibition at emulsified concentrate of 37.5 g/ai ha after 15 days by greenhouse test; format: functional; summary of the method: as §1
[8] = test system: Amaranthus retroflexus; test: Post-emergence herbicidal activity against Amaranthus retroflexus assessed as growth inhibition at emulsified concentrate of 75 g/ai ha after 15 days by greenhouse test; format: functional; summary of the method: as §1
[9] = test system: Abutilon theophrasti; test: Post-emergence herbicidal activity against Abutilon theophrasti (velvetleaf) assessed as growth inhibition at emulsified concentrate of 75 g/ai ha after 15 days by greenhouse test; format: functional
[10] = test system: Digitaria sanguinalis; test: Post-emergence herbicidal activity against Digitaria sanguinalis (hairy crabgrass) assessed as growth inhibition at emulsified concentrate of 150 g/ai ha after 15 days by greenhouse test; format: functional
Summary of the method: (§3)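 About 20 seeds sown 1–3 cm deep, grown at 15–30 °C and 50% RH. Monocot seedlings sprayed postemergence at the one-leaf stage with a 100 g/L emulsifiable concentrate (DMF/Tween-80) diluted in water, 150 g ai/ha. Untreated and solvent controls included. Visual rating at 15 days, three replicates.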

[11] = test system: Brassica juncea; test: Post-emergence herbicidal activity against Brassica juncea assessed as growth inhibition at emulsified concentrate of 37.5 g/ai ha after 15 days by greenhouse test; format: functional; summary of the method: as §1
[12] = test system: Rumex acetosa; test: Post-emergence herbicidal activity against Rumex acetosa assessed as growth inhibition at emulsified concentrate of 150 g/ai ha after 15 days by greenhouse test; format: functional
[13] = test system: Poa annua; test: Post-emergence herbicidal activity against Poa annua assessed as growth inhibition at emulsified concentrate of 150 g/ai ha after 15 days by greenhouse test; format: functional; summary of the method: as §3
[14] = test system: Brassica juncea; test: Post-emergence herbicidal activity against Brassica juncea assessed as growth inhibition at emulsified concentrate of 150 g/ai ha after 15 days by greenhouse test; format: functional; summary of the method: as §2
[15] = test system: Eclipta prostrata; test: Post-emergence herbicidal activity against Eclipta prostrata assessed as growth inhibition at emulsified concentrate of 37.5 g/ai ha after 15 days by greenhouse test; format: functional; summary of the method: as §1
[16] = test system: Polygonum humifusum; test: Post-emergence herbicidal activity against Polygonum humifusum assessed as growth inhibition at emulsified concentrate of 75 g/ai ha after 15 days by greenhouse test; format: functional
[17] = test system: Amaranthus retroflexus; test: Post-emergence herbicidal activity against Amaranthus retroflexus assessed as growth inhibition at emulsified concentrate of 150 g/ai ha after 15 days by greenhouse test; format: functional; summary of the method: as §2
[18] = test system: Cyperus iria; test: Post-emergence herbicidal activity against Cyperus iria assessed as growth inhibition at emulsified concentrate of 37.5 g/ai ha after 15 days by greenhouse test; format: functional
[19] = test system: Echinochloa crus-galli; test: Post-emergence herbicidal activity against Echinochloa crus-galli (barnyard grass) assessed as growth inhibition at emulsified concentrate of 150 g/ai ha after 15 days by greenhouse test; format: functional; summary of the method: as §3
[20] = test system: Abutilon theophrasti; test: Post-emergence herbicidal activity against Abutilon theophrasti (velvetleaf) assessed as growth inhibition at emulsified concentrate of 37.5 g/ai ha after 15 days by greenhouse test; format: functional
[21] = test system: Eclipta prostrata; test: Post-emergence herbicidal activity against Eclipta prostrata assessed as growth inhibition at emulsified concentrate of 75 g/ai ha after 15 days by greenhouse test; format: functional; summary of the method: as §1
[22] = test system: Abutilon theophrasti; test: Post-emergence herbicidal activity against Abutilon theophrasti (velvetleaf) assessed as growth inhibition at emulsified concentrate of 150 g/ai ha after 15 days by greenhouse test; format: functional
[23] = test system: Polygonum humifusum; test: Post-emergence herbicidal activity against Polygonum humifusum assessed as growth inhibition at emulsified concentrate of 37.5 g/ai ha after 15 days by greenhouse test; format: functional
[24] = test system: Rumex acetosa; test: Post-emergence herbicidal activity against Rumex acetosa assessed as growth inhibition at emulsified concentrate of 75 g/ai ha after 15 days by greenhouse test; format: functional
[25] = test system: Cyperus iria; test: Post-emergence herbicidal activity against Cyperus iria assessed as growth inhibition at emulsified concentrate of 150 g/ai ha after 15 days by greenhouse test; format: functional

SMILES: COC(=O)CSc1nc2cc(-n3nc(C(C)(C)C)oc3=O)c(Br)cc2s1
- inhibition (INH) [1]: 40%
- inhibition (INH) [2]: 0%
- inhibition (INH) [3]: 0%
- inhibition (INH) [4]: 40%
- inhibition (INH) [5]: 70%
- pKi [6]: 5.13
- inhibition (INH) [7]: 50%
- inhibition (INH) [8]: 60%
- inhibition (INH) [9]: 0%
- inhibition (INH) [10]: 0%
- inhibition (INH) [11]: 0%
- inhibition (INH) [12]: 60%
- inhibition (INH) [13]: 0%
- inhibition (INH) [14]: 0%
- inhibition (INH) [15]: 0%
- inhibition (INH) [16]: 70%
- inhibition (INH) [17]: 80%
- inhibition (INH) [18]: 40%
- inhibition (INH) [19]: 0%
- inhibition (INH) [20]: 0%
- inhibition (INH) [21]: 0%
- inhibition (INH) [22]: 0%
- inhibition (INH) [23]: 60%
- inhibition (INH) [24]: 50%
- inhibition (INH) [25]: 50%
